Assay outcomes from PubChem.
E-selectin induc – E-selectin induction in HUVECs, primary screen, imaging, HUVEC, immunofluorescence imaging, single point | P16581 | normalized: neutral wells 0, TNF-alpha wells 100 | activation, % at 7.58 µM | hit rate 0.37% among 260,000;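 active means mean E-selectin-positive cell signal at least 10% of the positive control, reached in at least 60% of replicates, without over 20% cell loss; inconclusive means no rule given, readout overlaps actives, possibly toxicity-flagged; inactive means the rest, including those meeting only one limit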
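Test system: HUVEC; input: 3,000 HUVEC/well; measured by: immunofluorescence imaging; read-out: % PE-positive cells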
SIRT5 inh – SIRT5 desuccinylase inhibitors, primary screen, biochemical, fluorescence imaging, single point, set 5; NAD-dependent protein deacylase sirtuin-5, mitochondrial (Homo sapiens), Q9NXA8; Purified SirT5, succinyl-peptide AMC, trypsin-coupled fluorescence; inhibition, % at 15 µM; hit rate 1.1% among 330,000; in the data active means inhibition above about 15%; inconclusive means no clear call, values can overlap the other calls
Target sequence (Q9NXA8 whole entry, looked up): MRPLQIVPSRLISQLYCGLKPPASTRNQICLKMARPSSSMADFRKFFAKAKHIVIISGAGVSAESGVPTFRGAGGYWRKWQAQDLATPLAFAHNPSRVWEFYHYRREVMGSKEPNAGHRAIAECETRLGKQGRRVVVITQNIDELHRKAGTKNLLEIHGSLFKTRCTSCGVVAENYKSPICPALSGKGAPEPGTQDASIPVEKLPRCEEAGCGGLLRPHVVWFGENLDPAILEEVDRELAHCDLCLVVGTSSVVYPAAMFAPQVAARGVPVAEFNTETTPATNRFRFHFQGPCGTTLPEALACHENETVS
DENV2 CPE – inhibitors of DENV2 cytopathic effect, primary screen, cell-based, plate reader, single concentration; DENV2-infected cells, cytopathic effect rescue; CPE inhibition, % at 9.99 µM; hit rate 1.7% among 350,000; in the data active means CPE inhibition above about 20%, passing the limit was not always enough; inconclusive means no clear call, values can overlap the other calls; tested in BHK-21 cells
Large screens that a line does not name were inactive; ! = not confirmed by another sample. Most compounds without a hit are left out; they make up all but 2.9% or so of the library.

CCC(=O)Nc1ccc2c(c1)OC[C@@H](C)N(Cc1cccc(F)c1)C[C@@H](C)[C@H](OC)CN(C)C2=O	none
CCOc1ccc(N(CC(=O)Nc2cccc(C)c2)S(C)(=O)=O)cc1	DENV2 CPE 43 (no result: E-selectin induc)
COc1cccc(NC(=O)c2nn(C)c(C(=O)Nc3cccc(OC)c3)c2[N+](=O)[O-])c1	none
C[C@@H]1CN([C@@H](C)CO)C(=O)c2cc(NC(=O)CCCCCC(=O)Nc3ccccc3N)ccc2O[C@H]1CN(C)Cc1ccncc1	DENV2 CPE 41.5 (no result: E-selectin induc)
COCCn1c(=O)c2c(nc3n2CCCN3Cc2ccccc2)n(C)c1=O	none (no result: E-selectin induc)
C[C@H](CO)N1C[C@H](C)[C@@H](CN(C)S(=O)(=O)c2cccc(F)c2)OCc2cn(nn2)CCCC1=O	DENV2 CPE 55.3! (no result: E-selectin induc)
COc1ccc2c3c([nH]c2c1)[C@@H](CO)N(C(=O)Nc1ccc(F)cc1)CC31CN(Cc2ccc(F)cc2)C1	DENV2 CPE 31.8
C[C@H](CO)N1C[C@H](C)[C@H](CN(C)S(=O)(=O)c2cccs2)Oc2ncc(C#Cc3cccc(F)c3)cc2C1=O	none
Cc1ccc2nc(NC(=O)CSc3ncnc4c3oc3ccccc34)sc2c1	E-selectin induc 82
Cc1noc(C)c1S(=O)(=O)N(C)C[C@@H]1Oc2ccc(NC(=O)Nc3ccc(F)cc3)cc2CC(=O)N([C@H](C)CO)C[C@H]1C	E-selectin induc 45
O=C(CCN1CCCCO1)N1CCCC(Nc2ccc(F)cc2)C1 (configuration not stated)	none
O=C(CSc1nncn1-c1ccccc1)Nc1cc(Cl)cc(Cl)c1	none (no result: E-selectin induc)
O=C(Nc1ccccc1)Nc1ncc([N+](=O)[O-])s1	none (no result: E-selectin induc)
Cn1c(N)c(C(=O)CSc2nc(C3CC3)n(-c3ccccc3)n2)c(=O)[nH]c1=O	none
Cc1ccc(S(=O)(=O)N(C)C[C@H]2OCCCC[C@H](C)Oc3ccc(NC(=O)NC4CCCCC4)cc3C(=O)N([C@H](C)CO)C[C@@H]2C)cc1	none
CC(C)C[C@@H](CN(N=O)[C@@H](Cc1ccccc1)CN(C)N=O)N(CCc1ccccc1)N=O	none (no result: SIRT5 inh)
C[C@H]1CN([C@@H](C)CO)S(=O)(=O)c2ccc(C3=CCCC3)cc2O[C@H]1CN(C)Cc1cncnc1	none
O=C(CCl)Nc1cccc(S(=O)(=O)NC2=NCCCCC2)c1	none
C[C@@H]1CN([C@@H](C)CO)C(=O)Cc2cc(N(C)C)ccc2O[C@@H]1CN(C)C(=O)Nc1ccccc1	none (no result: E-selectin induc)
CN(C)CC(=O)N1[C@H](CO)[C@H](c2ccccc2)C12CN(C(=O)C1CCCC1)C2	none
C[C@H](CO)N1C[C@H](C)[C@@H](CN(C)Cc2ccccc2)Oc2ccc(N(C)C)cc2C1=O	SIRT5 inh 20.8 (no result: E-selectin induc)
C=CC[C@]12C=C(OC)C(=O)C(OC)=C1O[C@@H](c1ccc3c(c1)OCO3)[C@H]2C	DENV2 CPE 30.2 (no result: E-selectin induc)
CCCn1c(SCC(=O)NC2CCCC2)nnc1-c1ccccn1	none
CCc1ccc(NC(=O)CSc2ccc(-c3cccnc3)nn2)cc1	none
C[C@H]1CN([C@@H](C)CO)C(=O)Cc2cc(NC(=O)CCCCCC(=O)Nc3ccccc3N)ccc2O[C@H]1CN(C)C(=O)Nc1cccc2ccccc12	DENV2 CPE 27.6
CN1CCN(C(=O)C[C@@H]2C[C@@H]3c4cc(NC(=O)NC5CCCCC5)ccc4O[C@@H]3[C@@H](CO)O2)CC1	DENV2 CPE 28.7 (no result: SIRT5 inh)
O=C(c1ccc(F)cc1)N1CC(=O)N2[C@@H](CO)[C@H](c3ccc(-c4ccccc4F)cc3)[C@@H]2C1	none
O=C(O)C(c1ccccc1)N1C(=O)/C(=C\c2ccc(-c3ccc(Br)cc3)o2)SC1=S (configuration not stated)	SIRT5 inh 54
CCCNC(=O)N(C)C[C@@H]1Oc2cc(C3=CCCCC3)ccc2S(=O)(=O)N([C@H](C)CO)C[C@H]1C	DENV2 CPE 47
C[C@H]1CN([C@@H](C)CO)C(=O)c2cccc(NC(=O)Nc3cccc4ccccc34)c2O[C@H]1CN(C)C(=O)Nc1ccc(C(F)(F)F)cc1	DENV2 CPE 32
CC1(C(=O)NS(=O)(=O)c2ccccc2Cl)CCN1C(=O)CC(c1ccccc1)c1ccccc1 (configuration not stated)	none (no result: E-selectin induc, SIRT5 inh)
CN1C(=O)c2cc(NC(=O)Nc3ccccc3Cl)ccc2OC[C@@H]2O[C@@H](CC(=O)O)CC[C@@H]21	none (no result: SIRT5 inh)
CCc1n[nH]c(=S)n1/N=C/C(C)=C\c1ccccc1	none (no result: E-selectin induc)
CCOC(=O)C1(C)CCN1C(=O)c1cccnc1Oc1ccccc1 (configuration not stated)	none
C[C@@H]1CN([C@@H](C)CO)C(=O)c2cc(C#CC(C)(C)O)cnc2O[C@H]1CN(C)C(=O)C1CCOCC1	none
C[C@@H]1CN([C@@H](C)CO)C(=O)Cc2cc(NS(=O)(=O)c3ccccc3)ccc2O[C@@H]1CN(C)Cc1ccc(Cl)c(Cl)c1	none
CCCCOc1ccc(-c2nc(/C=N/c3nccs3)c(O)o2)cc1	none (no result: E-selectin induc)
Cc1ccc(NCc2n[nH]c(=S)n2-c2cccc(Cl)c2)cc1	none (no result: E-selectin induc)
COc1ccc(NC(=O)N(C)C[C@@H]2OCCCC[C@H](C)Oc3ccc(NS(=O)(=O)c4ccccc4)cc3C(=O)N([C@H](C)CO)C[C@@H]2C)cc1	none
CO[C@H]1CN(C)C(=O)c2ccc(NC(=O)NC(C)C)cc2OC[C@H](C)N(Cc2ccc(-c3ccccn3)cc2)C[C@@H]1C	none
CC1CC(C)CN(S(=O)(=O)c2ccc(C(=O)NNC(=O)c3ccccc3F)cc2)C1 (configuration not stated)	none (no result: E-selectin induc)
CCNC(=O)[C@H]1[C@H](CO)[C@H]2Cn3c(ccc(C4=CCCCC4)c3=O)[C@H]2N1CC1CC1	none
CCCCCCCN1C(Nc2ccccc2)=NC[C@@H]1Cc1ccccc1	none
Cc1cc(C)n(CCc2nc(-c3ccco3)cs2)n1	none (no result: E-selectin induc)
C[C@@H]1CN([C@@H](C)CO)C(=O)Cc2cc(NS(=O)(=O)c3ccc(Cl)cc3)ccc2O[C@@H]1CN(C)Cc1ccc(Cl)c(Cl)c1	none
COc1ccc(S(=O)(=O)Nc2ccc3c(c2)C(=O)N([C@@H](C)CO)C[C@H](C)[C@H](CN(C)C(=O)Cc2ccccc2)OCCCC[C@H](C)O3)cc1	none
O=C(C[C@@H]1CC[C@@H](NC(=O)C2CC2)[C@H](CO)O1)NCC1CC1	none
C[C@@H]1CN([C@@H](C)CO)C(=O)c2cc(N(C)C)ccc2O[C@H]1CN(C)Cc1ccccc1	DENV2 CPE inconclusive
O=c1[nH]c(CN2CCN(S(=O)(=O)/C=C/c3ccccc3)CC2)nc2ccccc12	SIRT5 inh 16 (no result: E-selectin induc)
O=C(Nc1cccc(C(F)(F)F)c1)c1csc(COCCO)n1	DENV2 CPE 24.3 (no result: SIRT5 inh)
Cn1c(=O)c2c(nc(Oc3ccccc3Cl)n2C)n(C)c1=O	none
COc1ccc(NC(=O)C2=CC=CN3CCS(=O)(=O)N=C23)c(OC)c1	SIRT5 inh 28
CCN1CCN(S(=O)(=O)c2ccc(Cl)c(C(=O)N(CC)Cc3ccccc3)c2)CC1	none
COC(=O)C[C@@H]1C[C@H]2c3cc(NC(=O)C4CCOCC4)ccc3O[C@H]2[C@@H](CO)O1	none
COC(CN1CCc2c(C)nc3c(C#N)cnn3c21)OC	SIRT5 inh 17.3
CCOc1ccc(CCNC(=O)Cn2ccc3cc(S(=O)(=O)N4CCCC4)ccc32)cc1	none (no result: E-selectin induc)
CC(=O)Nc1ccc(NC(=O)C(C)OC(=O)C2CCCC2)cc1 (configuration not stated)	none (no result: E-selectin induc)
